Experimental data gathered from unrelated publications.
gag-pol reverse transcriptase: Gag-Pol polyprotein, reverse transcriptase (gag-pol, Human immunodeficiency virus 1, UniProt P03366)
gyrA: DNA gyrase subunit A (gyrA, Escherichia coli K-12, UniProt P0AES4)

Cc1cc(C)cc(S(=O)(=O)c2c(C(=O)NCCCCNS(=O)(=O)c3ccc(F)cc3)[nH]c3ccc(Cl)cc23)c1  IC50 (gag-pol reverse transcriptase; enzyme activity; inhibitor; ELISA): 150 nM
CC(C)Oc1c(NC(=O)c2ccc(NC(=O)[C@H](CC(N)=O)NC(=O)c3ccc(NC(=O)c4ccc([N+](=O)[O-])c(OC(C)C)c4O)cc3)cc2)ccc(C(=O)Nc2ccc(C(=O)O)cc2)c1O  IC50 (gyrA; enzyme activity; inhibitor): > 50000 nM
CS(=O)(=O)/C(C#N)=C/c1cccn1S(=O)(=O)c1c(F)c(F)c(F)c(F)c1F  IC50 (Protein phosphatase methylesterase 1 (Homo sapiens, UniProt Q9Y570); enzyme activity; inhibitor): > 20000 nM
O=C(Nc1cccc2[nH]ccc12)c1ccc(F)cc1  IC50 (Alpha-synuclein, monomer (SNCA, Homo sapiens, UniProt P37840); amyloid aggregation; inhibitor; fluorescence): ~11600 nM
Cc1cc(C)cc(S(=O)(=O)c2c(C(=O)NCCCNS(=O)(=O)c3ccc(Br)cc3)[nH]c3ccc(Cl)cc23)c1  IC50 (gag-pol reverse transcriptase; enzyme activity; inhibitor; ELISA): 160 nM
CC(C)Oc1c(NC(=O)c2ccc(NC(=O)[C@H](CC(N)=O)NC(=O)c3ccc(NC(=O)c4cc(=O)c(O)c[nH]4)cc3)cc2)ccc(C(=O)Nc2ccc(C(=O)O)cc2)c1O  IC50 (gyrA; enzyme activity; inhibitor): 3600 nM
Cc1cnc(-c2ccc(-c3ccc(NC(=O)Nc4c(F)cc(F)cc4F)cc3F)c3c2C(=O)NC3)[nH]1  IC50 (STE20-like serine/threonine-protein kinase (SLK, Homo sapiens, UniProt Q9H2G2); enzyme activity; inhibitor): 14.3 nM
Cc1ccc(C(=O)Nc2ccc(S(=O)(=O)O)c3cc(S(=O)(=O)O)cc(S(=O)(=O)O)c23)cc1NC(=O)c1cccc(NC(=O)Nc2cccc(C(=O)Nc3cc(C(=O)Nc4ccc(S(=O)(=O)O)c5cc(S(=O)(=O)O)cc(S(=O)(=O)O)c45)ccc3C)c2)c1  IC50 (P2X purinoceptor 2 (P2RX2, Homo sapiens, UniProt Q9UBL9); calcium signal; antagonist): 22500 nM
N#Cc1ccc(Nc2nc(N)cc(Oc3ccc(-c4ccc(F)cc4)cc3F)n2)cc1  IC50 (gag-pol reverse transcriptase; enzyme activity; inhibitor): 60 nM
NC(=O)c1ccc[n+]([C@@H]2O[C@H](COP(=O)([O-])OP(=O)(O)OC[C@H]3O[C@@H](n4cnc5c(N)ncnc54)[C@H](O)[C@@H]3O)[C@@H](O)[C@H]2O)c1  IC50 (Protein mono-ADP-ribosyltransferase PARP12 (PARP12, Homo sapiens, UniProt Q9H0J9); enzyme activity; inhibitor): 73000 nM
N#Cc1ccc(Nc2nc(N)cc(Oc3ccc(-c4cccc(C#N)c4)cc3F)n2)cc1  IC50 (gag-pol reverse transcriptase; enzyme activity; inhibitor): 340 nM
Cc1cc(C)cc(S(=O)(=O)c2c(C(=O)NCCCCCNS(=O)(=O)c3ccc([N+](=O)[O-])cc3)[nH]c3ccc(Cl)cc23)c1  IC50 (gag-pol reverse transcriptase; enzyme activity; inhibitor; ELISA): 160 nM
CC(C)Oc1c(NC(=O)c2ccc(NC(=O)[C@H](CC(N)=O)NC(=O)c3ccc(NC(=O)c4ccc(C#N)cc4)cc3)cc2)ccc(C(=O)O)c1O  IC50 (gyrA; enzyme activity; inhibitor): 9400 nM
Cc1cc(C)cc(S(=O)(=O)c2c(C(=O)NCCNS(=O)(=O)c3ccc(C#N)cc3)[nH]c3ccc(Cl)cc23)c1  IC50 (gag-pol reverse transcriptase; enzyme activity; inhibitor; ELISA): 110 nM
CC(C)Oc1c(NC(=O)c2ccc(NC(=O)[C@H](CC(N)=O)NC(=O)c3cccc(-c4cccc(C#N)c4)c3)cc2)ccc(C(=O)Nc2ccc(C(=O)O)cc2)c1O  IC50 (gyrA; enzyme activity; inhibitor): > 50000 nM
Cc1cc(C)cc(S(=O)(=O)c2c(C(=O)NCCNS(=O)(=O)c3ccccc3)[nH]c3ccc(Cl)cc23)c1  IC50 (gag-pol reverse transcriptase; enzyme activity; inhibitor; ELISA): 55 nM
N#Cc1ccc(Nc2nc(N)cc(Oc3ccc(-c4ccccc4C#N)cc3F)n2)cc1  IC50 (gag-pol reverse transcriptase; enzyme activity; inhibitor): 100 nM
COC(=O)C1CCN(C(=O)Cc2ccc(NCc3cnc4nc(N)nc(N)c4n3)cc2)CC1  IC50 (Cytochrome P450 2C19 (CYP2C19, Homo sapiens, UniProt P33261); enzyme activity; inhibitor; luciferase): 7760 nM
